In the library only some 4.1% were active in any assay of this set; here they are far more common.
KCNK9 inh: inhibitors of human KCNK9 two-pore domain potassium channel; Q9NPC2; HEK293 KCNK9, FluxOR thallium flux fluorescence; active compounds read low; B-score at 10 µM; 310,000 compounds, 1.2% hits; AID 488922;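 active means ratio B-score over 3 SD below the library mean, with starting fluorescence within 5 SD of its mean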;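 further: negative B-score means less thallium flux so channel inhibition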
Target sequence (Q9NPC2 whole entry, looked up, the tested form may be a part): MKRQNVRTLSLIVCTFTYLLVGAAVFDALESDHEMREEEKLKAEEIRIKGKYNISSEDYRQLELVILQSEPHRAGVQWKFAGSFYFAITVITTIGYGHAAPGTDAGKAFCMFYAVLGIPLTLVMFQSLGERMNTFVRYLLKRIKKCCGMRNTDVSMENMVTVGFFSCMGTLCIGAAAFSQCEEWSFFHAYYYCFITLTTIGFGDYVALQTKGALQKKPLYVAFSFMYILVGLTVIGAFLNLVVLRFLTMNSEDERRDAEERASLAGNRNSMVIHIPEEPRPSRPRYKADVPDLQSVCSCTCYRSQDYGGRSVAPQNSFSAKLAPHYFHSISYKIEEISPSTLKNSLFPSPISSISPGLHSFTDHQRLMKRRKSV
KCNQ1 act: human KCNQ1 channel potentiation or activation | P51787 | CHO-K1 KCNQ1, thallium flux FluxOR fluorescence; active compounds read high | B-score at 10 µM | 310,000 compounds, 0.35% hits;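 active means fluorescence ratio B-score, a plate-corrected score, at least three library SD, with initial intensity B-score within 5 SD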
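Assay system: stable KCNQ1 CHO-K1 line; medium: assay buffer, equal DMSO in all wells; timing: 90 min dye loading and 20 min compound exposure, both at room temperature; technique: kinetic FluxOR thallium fluorescence, 10-s 1-Hz baseline, 110-s post-stimulus read; read-out basis: B score of baseline-normalized fluorescence ratio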
KCC2 mod: KCC2 (human) Cl- transport modulation. B-score of Tl+ flux slope (higher = more flux/activation; lower = inhibition) at 10 µM. 190,000 compounds, 2.2% hits. Q9H2X9. KCC2 cells, thallium flux FluoZin-2 fluorescence. AID 1456;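 active means thallium flux slope and its plate-corrected score both differing from the plate sample mean at a set confidence after two filtering rounds, in either direction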;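 further: slope of fluorescence scaled to starting intensity during 10 to 20 s after thallium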
hERG rescue: compounds protecting human hERG from proarrhythmic drug block. Q12809. CHO-hERG, FluxOR thallium flux, dofetilide IC70 present. activation (rescue from dofetilide block), less the hit threshold, % at 10 µM. 310,000 compounds, 0.51% hits. AID 1511;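 active means activation above the mean of controls blocked by dofetilide plus 5 SD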;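 further: thallium influx through hERG after potassium depolarization seen as dye fluorescence rise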
KCNQ1 block: blocks the human KCNQ1 potassium channel | AID 2642 | CHO-K1 KCNQ1, FluxOR thallium flux fluorescence; active compounds read high | 310,000 compounds, 1.3% hits | B-score at 10 µM;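 active means compounds whose thallium flux B-score, printed positive for inhibition, exceeds three library SD while starting fluorescence stays within three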;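 further: channel opened by potassium depolarization with thallium stimulus after 20 min compound exposure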
KCNK3 block: human KCNK3 channel inhibition, primary screen; O14649; CHO-KCNK3 thallium flux, FluxOR fluorescence; active compounds read low; B-score at 10 µM; 340,000 compounds, 0.84% hits; AID 602410;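 active means B-score under library mean minus 4 SD, starting fluorescence ratio at most library mean plus 5 SD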;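 further: more negative B-score means stronger inhibition of thallium flux through KCNK3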
The depositor's hits bear a star; i = inactive; x = no result shown.

SMILES	KCNK9 inh	KCNQ1 act	KCC2 mod	hERG rescue	KCNQ1 block	KCNK3 block
C=CCSc1nnc(NC(=O)Cn2cnc3c2c(=O)n(C)c(=O)n3C)s1	i	i	-0.00691	10.1*	i	i
CC(C)(C)OC(=O)C[C@H]1C/C=C\C[C@H](CC(=O)N[C@H](CO)Cc2ccccc2)C(=O)N2CCC[C@H]2COC1=O	x	x	x	x	x	i
O=C(CCN1CCc2ccccc2CC1)c1ccc2c(c1)OCCO2	i	10*	-0.263	-31.1	i	i
O=C(c1ccc(S(=O)(=O)Nc2ccc(F)cc2)cc1)N1CCN(C(=O)c2ccco2)CC1	i	i	x	-5.2	i	i
CC(=O)N(CCC(Cc1ccccc1)c1ccc2c(c1)OCO2)Cc1ccc(Cl)cc1 (centres undefined)	-7.28*	i	-1.89	-0.1	11*	-8.88*
CCc1ccc(-n2cc(-c3ccc(F)cc3)[n+]3c2SCCC3)cc1	i	i	1.05	-17.7	6*	i
CCn1c(SCc2ccc(C(=O)OC)o2)nc2sc3c(c2c1=O)CCCC3	-7.86*	i	2.41	-5.8	i	i
O=C(NC1CCCCC1)N1CCCc2ccccc21	i	i	-0.0707	-9.6	i	i
Cc1cc(C)n(CCC(=O)N/N=C/c2ccc(Cl)c([N+](=O)[O-])c2)n1	i	i	-0.128	-12.1	7*	i
CCC(C)[C@@H](C(=O)N1CCNCC1)n1cc(CCCN=C(N)N)nn1 (some centres undefined)	i	i	0.18	-3.7	i	i
Cc1ccc(NCc2ccccc2OCc2ccccc2F)cc1	i	i	0.231	1.0	8*	i
CCOC(=O)c1c(CSc2ccccc2)n(C)c2cc(Br)c(O)c(CN(C)C)c12	-6.7*	i	-0.00629	-19.8	i	i
COc1ccccc1NS(=O)(=O)c1cc(NC(=O)c2cccnc2)ccc1N1CCCCC1	x	x	x	x	x	i
C#CCOc1c(Cl)cc(C2C3=C(CCCC3=O)N(CC(=O)O)C3=C2C(=O)CCC3)cc1OC	i	i	x	-4.7	i	i
CCOC(=O)N=Nc1c(O)n(CC)c2ccccc12	i	i	-0.14	-5.8	i	i
CCCCCCc1cc2cc(/C(N)=N/NC(=O)c3ccncc3)c(=O)oc2cc1O	x	x	x	x	x	i
O=C(c1ccccc1Cl)N1CCN(Cc2ccc3c(c2)OCO3)CC1	-7.01*	i	x	-7.5	i	i
CC(C)c1nc(=S)c2ccccc2[nH]1	i	i	18.9*	-3.9	i	i
CC1(C)CC(=O)C2=C(C1)NC1=C(C(=O)c3ccccc31)C2c1ccccc1 (centres undefined)	i	i	-1.83	-5.5	i	i
NS(=O)(=O)c1cccc(NC(=O)Nc2ccccc2)c1	i	i	1.69	-3.1	i	i
CC(=O)NC12CC3CC(C1)CC(C(=O)Oc1ccc(N(C)S(=O)(=O)c4cc(C)ccc4C)cc1)(C3)C2	i	i	x	-7.9	6*	i
CC(C)Cc1ccc(C(C)NC(=O)Cc2ccc(S(=O)(=O)N3CCOCC3)s2)cc1 (centres undefined)	i	i	x	-4.0	i	i
CCOC(=O)c1ccc(Oc2nc(N(C)C)nc(N(C)C)n2)cc1	i	i	x	-1.2	i	i
O=C(NCCc1ccccc1)C1CCCN(C(=O)Nc2ccc(F)cc2)C1 (centres undefined)	i	i	x	-5.7	i	i
CC(C)CNC(=O)Nc1ccc(F)c(Cl)c1	i	i	-0.261	-6.9	i	i
SMILES	KCNK9 inh	KCNQ1 act	KCC2 mod	hERG rescue	KCNQ1 block	KCNK3 block
O=C(CCc1ccccc1Cl)Nc1cc(S(=O)(=O)N2CCOCC2)ccc1N1CCCC1	x	x	x	x	x	i
CCn1c(C(=O)N2CCCC(C(=O)NCCc3ccc(C)cc3)C2)cc2sccc21 (centres undefined)	x	x	-2.29	x	x	i
Cc1ccc(-c2nc(CSCC(=O)N3CCN(c4ccccn4)CC3)c(C)o2)cc1	i	i	-1.66	-18.2	i	-8.91*
COc1ccc(C(=O)N/N=C/c2ccc(OC(=O)c3ccccc3)cc2)cc1	i	i	-0.231	1.9	i	i
CCOc1cc2[nH]c(=S)n(C3CC3)c(=O)c2cc1OCC	i	i	1.17	-11.7	i	i
CCCOC(=O)/C(C)=N\NC(=O)c1ccco1	i	i	0.723	-7.8	i	i
CC1CCC2C(=O)N(c3ccc(NC4CCN(Cc5ccccc5)CC4)c([N+](=O)[O-])c3)C(=O)C2C1 (centres undefined)	i	i	-2.83	-13.6	i	i
C=C1/C(=C\C=C2/CCC[C@]3(C)[C@@H]([C@H](C)CCCC(C)(C)O)CC[C@@H]23)C[C@@H](O)C[C@@H]1O	i	i	0.528	-6.7	7*	x
CC(C)(C)NCC(O)COc1ccccc1C(C)(C)C (centres undefined)	i	8*	0.0773	-11.1	i	i
S=c1nc(C2CC2)[nH]c2ccccc12	i	29*	32.3*	20.1*	i	i
O=C(Nc1cccnc1)c1ccc(N2CCOCC2)c([N+](=O)[O-])c1	i	i	x	-8.1	i	i
CC1(C)SC(=S)N(/N=C/c2ccccc2)C1N(O)C(=O)Nc1ccc([N+](=O)[O-])cc1 (centres undefined)	i	i	-0.0778	5.8*	i	i
N#Cc1nc(Cc2ccccc2)oc1N1CCC(C(N)=O)CC1	i	i	x	-6.3	i	i
CC(C)(C)C1=CC(=O)C(=O)C(C(C)(C)C)=C1	-7.41*	i	0.069	-26.9	6*	i
O=S(=O)(Nc1ccc(O)c2ccccc12)c1ccc(Br)cc1	i	i	x	30.1*	i	x
Nc1ccc(S(=O)(=O)c2cccc(N)c2)cc1	i	i	-1.16	-0.6	i	i
O=C(Nc1nnc(Cc2ccccc2)s1)c1cccnc1	i	i	-0.163	6.3*	i	i
Fc1ccc(C2CC(c3ccco3)=NN2c2ccccc2)cc1 (centres undefined)	-7.91*	i	x	-16.6	7*	i
CC(C)CCn1nnnc1CN1CCN(C(c2ccccc2)c2ccccc2)CC1	i	i	-0.253	-11.2	i	i
CC(=O)NC12CC3CC(C1)CC(C(=O)NCC(=O)Nc1c(C)cc(C)cc1C)(C3)C2	x	x	x	x	x	i
CN(CC(=O)NCc1cccc(F)c1)C(=O)c1ccco1	i	i	0.247	6.5*	i	i
CCC(C(=O)Nc1cccc(S(=O)(=O)N(C)c2ccccc2)c1)c1ccccc1 (centres undefined)	x	x	x	x	x	-9.95*

From PubChem
